Measured values published in ChEMBL document CHEMBL1135672, “QSAR evaluation of the Ch'an Su and related bufadienolides against the colchicine-resistant primary liver carcinoma cell line PLC/PRF/5(1)” (J Med Chem, 2002).
≈ marks a conversion by molar mass, not a printed value.

How the values were obtained:
Format in all cases: functional, Homo sapiens
[1] = Inhibitory activity against the primary liver carcinoma (PLC) cell line PLC/PRF/5
[2] = Inhibitory activity against Colchicine resistant parent primary liver carcinoma (PLC) cell line PLC/PRF/5
Outline: (§1)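 PLC/PRF/5 cells were precultured 24 h at 37 °C in 5% CO₂ in 96-well plates, then given colchicine at 0.5 μg/mL. Test compounds were added in dilutions of 10⁻²–10⁻⁶ μg/mL and incubated 72 h at 37 °C in 5% CO₂. Survival was read by MTT. IC50 is the μg/mL giving 50% growth inhibition of the colchicine-resistant cells.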

[3] = Inhibitory activity against colchicine resistant parent primary liver carcinoma (PLC) cell line PLC/PRF/5; outline: as §1

Row | Structure (SMILES) | IC50 [1] [mg/L] | IC50 [2] [mg/L] | IC50 [3] [mg/L]
1 | C[C@]12CCC3C(CC[C@@H]4CC(=O)CC[C@]34C)C1=CC[C@@H]2c1ccc(=O)oc1 (stereo partly drawn) | 4.9 (≈ 13.4 µM) | 7.8 (≈ 21.3 µM) | –
2 | C[C@]12CC[C@H](O)C[C@H]1CC[C@@H]1[C@@H]2CC[C@]2(C)[C@@H](c3ccc(=O)oc3)[C@@H](O)C[C@]12O [DESACETYLBUFOTALIN] | 0.00078 (≈ 0.00194 µM) | – | 0.008 (≈ 0.0199 µM)
3 | C[C@]12CC[C@H](O)C[C@H]1CC[C@@H]1[C@@H]2CC[C@]2(C)[C@@H](c3ccc(=O)oc3)CC(=O)[C@@H]12 | 8.2 (≈ 21.3 µM) | – | 12 (≈ 31.2 µM)
4 | C[C@]12CC[C@H](O)C[C@H]1CC[C@@H]1[C@@H]2CC[C@]2(C)C3CC[C@]12OC=C3/C=C/CC(=O)O | 10 (≈ 25 µM) | – | > 50
5 | COC(=O)C/C=C/C1=CO[C@]23C[C@H](OC(C)=O)C1[C@@]2(C)CC[C@H]1[C@H]3CC[C@@H]2C[C@@H](OC(C)=O)CC[C@@]21C | 49 (≈ 95.2 µM) | – | 50 (≈ 97.2 µM)
6 | C[C@]12CCC3C(CC[C@@H]4C[C@@H](O)CC[C@]34C)C1=CC[C@@H]2c1ccc(=O)oc1 (stereo partly drawn) | 0.83 (≈ 2.25 µM) | – | 0.9 (≈ 2.44 µM)
7 | CC(=O)CC1OC2C(C1C=O)[C@@]1(C)CC[C@H]3[C@@H](CC[C@@H]4C[C@@H](O)CC[C@@]43C)[C@]13O[C@H]23 (stereo partly drawn) | 26 (≈ 62.4 µM) | – | > 50
8 | CC(=O)O[C@H]1CC[C@]2(C)C3CC[C@]4(C)[C@@H](c5ccc(=O)oc5)[C@@H](O)[C@@H]5O[C@@]54C3CC[C@@H]2C1 (stereo partly drawn) | 0.88 (≈ 1.99 µM) | – | 1 (≈ 2.26 µM)
9 | CC(=O)O[C@H]1CC[C@]2(C)C3CC[C@@]4(C)C(=C[C@H](OC(C)=O)[C@@H]4c4ccc(=O)oc4)C3CC[C@@H]2C1 (stereo partly drawn) | 5 (≈ 10.7 µM) | – | 7.3 (≈ 15.6 µM)
10 | C[C@]12CCC(=O)C[C@H]1CC[C@@H]1[C@@H]2CC[C@]2(C)[C@@H](c3ccc(=O)oc3)CC(=O)[C@@H]12 | 7 (≈ 18.3 µM) | – | 10 (≈ 26.1 µM)
11 | C[C@]12CC[C@H](O)C[C@@]1(O)CC[C@@H]1[C@@H]2CC[C@]2(C)[C@@H](c3ccc(=O)oc3)CC[C@]12O [TELOCINOBUFAGIN] | 0.000345 (≈ 0.000857 µM) | – | 0.0026 (≈ 0.00646 µM)
12 | CC(=O)O[C@H]1CC[C@@]2(C)[C@H](CC[C@@H]3[C@@H]2CC[C@]2(C)[C@@H](c4ccc(=O)oc4)[C@@H](OC(C)=O)[C@H]4O[C@]342)C1 | 0.04 (≈ 0.0825 µM) | – | 0.092 (≈ 0.19 µM)
13 | C[C@]12CC[C@H](OC(=O)CCCCCCC(=O)O)C[C@H]1CC[C@@H]1[C@@H]2CC[C@]2(C)[C@@H](C3=CC(=O)OC3)CC[C@]12O | 5.2 (≈ 9.8 µM) | – | 8.6 (≈ 16.2 µM)
14 | CC(=O)O[C@@H]1C[C@]2(C)[C@@H](c3ccc(=O)oc3)CC[C@]2(O)[C@@H]2CC[C@@H]3CC(=O)CC[C@]3(C)[C@H]21 | 0.79 (≈ 1.79 µM) | – | 5.6 (≈ 12.7 µM)
15 | CC(=O)O[C@H]1[C@H]2O[C@]23[C@@H]2CC[C@@H]4C[C@@H](OC(=O)CCCCCCC(=O)O)CC[C@]4(C)[C@H]2CC[C@]3(C)[C@H]1c1ccc(=O)oc1 | 0.01 (≈ 0.0167 µM) | – | 0.06 (≈ 0.1 µM)
16 | C[C@]12CC[C@@H](O)C[C@H]1CC[C@@H]1[C@@H]2CC[C@]2(C)[C@@H](c3ccc(=O)oc3)CC[C@]12O | 0.076 (≈ 0.197 µM) | – | 0.077 (≈ 0.199 µM)
17 | C[C@]12CC[C@H](O)C[C@H]1CC[C@@H]1[C@@H]2CC[C@]2(C)[C@@H](C3=CC(=O)OC3)CC[C@]12O [DIGITOXIGENIN] | 0.00087 (≈ 0.00232 µM) | – | 0.0092 (≈ 0.0246 µM)
18 | C[C@]12C=CC(=O)C=C1CCC1C2CC[C@]2(C)[C@@H](c3ccc(=O)oc3)C[C@H]3O[C@]132 (stereo partly drawn) | 6.7 (≈ 17.7 µM) | – | 10 (≈ 26.4 µM)
19 | CC(=O)O[C@H]1CC[C@@]2(C)[C@H](CC[C@@H]3[C@@H]2[C@H](O)C[C@]2(C)[C@@H](c4ccc(=O)oc4)CC[C@]32O)C1 | 0.06 (≈ 0.135 µM) | – | 0.66 (≈ 1.48 µM)
20 | CC(=O)O[C@H]1CC[C@@]2(C)[C@H](CC[C@@H]3[C@@H]2CC[C@]2(C)[C@@H](c4ccc(=O)oc4)C[C@H]4O[C@]342)C1 | 0.32 (≈ 0.75 µM) | – | 0.95 (≈ 2.23 µM)

Row | Structure (SMILES) | IC50 [1] [mg/L] | IC50 [2] [mg/L] | IC50 [3] [mg/L]
21 | CC(=O)O[C@H]1CC[C@@]2(C)[C@H](CC[C@@H]3[C@@H]2[C@H](O)C(=O)[C@]2(C)[C@@H](c4ccc(=O)oc4)CC[C@]32O)C1 | 0.87 (≈ 1.9 µM) | – | 6.8 (≈ 14.8 µM)
22 | C[C@]12CCC3C(CC[C@@H]4C[C@@H](O)CC[C@]34C)C1=CC[C@@H]2C1=CC(=O)OC1 (stereo partly drawn) | 0.36 (≈ 1.01 µM) | – | 0.73 (≈ 2.05 µM)
23 | COC(=O)C/C=C/C1=CO[C@]23CCC1[C@@]2(C)CC[C@H]1[C@H]3CC[C@@H]2C[C@@H](OC(C)=O)CC[C@@]21C | 6.6 (≈ 14.5 µM) | – | 41 (≈ 89.8 µM)
24 | CC(=O)O[C@H]1CC[C@@]2(C)[C@H](CC[C@@H]3[C@@H]2CC[C@]2(C)[C@@H](c4ccc(=O)oc4)C[C@H](O)[C@]32O)C1 | 0.71 (≈ 1.6 µM) | – | 5.6 (≈ 12.6 µM)
25 | CC(=O)O[C@H]1CC[C@@]2(C)[C@H](CC[C@@H]3[C@@H]2CC[C@]2(C)[C@@H](c4ccc(=O)oc4)CC(=O)[C@]32O)C1 | 0.077 (≈ 0.174 µM) | – | 6.4 (≈ 14.5 µM)
26 | C[C@]12CCC(=O)C[C@H]1CCC1C2CC[C@]2(C)[C@@H](c3ccc(=O)oc3)C[C@@H]3O[C@@]132 (stereo partly drawn) | 8.7 (≈ 22.7 µM) | – | 43 (≈ 112 µM)
27 | CC(=O)O[C@H]1[C@H]2O[C@]23[C@@H]2CC[C@@H]4C[C@@H](OC(=O)CCC(=O)O)CC[C@]4(C)[C@H]2CC[C@]3(C)[C@H]1c1ccc(=O)oc1 | 0.85 (≈ 1.57 µM) | – | 0.96 (≈ 1.77 µM)
28 | C[C@]12CCC(=O)C[C@H]1CC[C@@H]1[C@@H]2CC[C@]2(C)[C@@H](c3ccc(=O)oc3)CC[C@]12O | 0.0093 (≈ 0.0242 µM) | – | 0.61 (≈ 1.59 µM)
29 | C[C@]12C=CC(=O)C[C@H]1CCC1C2CC[C@]2(C)[C@@H](c3ccc(=O)oc3)C[C@H]3O[C@]132 (stereo partly drawn) | 2.6 (≈ 6.83 µM) | – | 7.8 (≈ 20.5 µM)
30 | C[C@]12CC[C@H](OC(=O)CCC(=O)O)C[C@H]1CC[C@@H]1[C@@H]2CC[C@]2(C)[C@@H](c3ccc(=O)oc3)CC[C@]12O | 0.066 (≈ 0.136 µM) | – | 0.51 (≈ 1.05 µM)
31 | C[C@]12CC[C@H](O)C=C1CCC1C2CC[C@]2(C)[C@@H](c3ccc(=O)oc3)CC[C@]12O (stereo partly drawn) | 0.00031 (≈ 0.000806 µM) | – | 0.00032 (≈ 0.000832 µM)
32 | CC(=O)O[C@H]1[C@H]2O[C@]23[C@@H]2CC[C@@H]4C[C@@H](O)CC[C@]4(C)[C@H]2CC[C@]3(C)[C@H]1c1ccc(=O)oc1 [CINOBUFAGIN] | 0.00074 (≈ 0.00167 µM) | – | 0.00092 (≈ 0.00208 µM)
33 | CCOC(=O)C/C=C/C1=CO[C@]23CCC1[C@@]2(C)CC[C@H]1[C@H]3CC[C@@H]2C[C@@H](O)CC[C@@]21C | 7.5 (≈ 17.5 µM) | – | 9.5 (≈ 22.2 µM)
34 | CC(=O)O[C@H]1CC[C@]2(C)C3CC[C@]4(C)[C@@H](c5ccc(=O)oc5)C[C@@H]5O[C@@]54C3CC[C@@H]2C1 (stereo partly drawn) | 5.9 (≈ 13.8 µM) | – | 7.3 (≈ 17.1 µM)
35 | C[C@]12CC[C@H](O)C[C@H]1CC[C@@H]1[C@@H]2CC[C@]2(C)[C@@H](c3ccc(=O)oc3)C[C@H](O)[C@]12O | 35 (≈ 86.9 µM) | – | 30 (≈ 74.5 µM)
36 | C[C@]12CCC(=O)C[C@H]1CC[C@@H]1[C@@H]2CC[C@]2(C)[C@@H](c3ccc(=O)oc3)C[C@H]3O[C@]132 | 5.8 (≈ 15.2 µM) | – | 9.7 (≈ 25.4 µM)
37 | CC(=O)O[C@H]1CC[C@@]2(C)[C@H](CC[C@@H]3[C@@H]2CC[C@]2(C)[C@@H](c4ccc(=O)oc4)CC(=O)[C@@H]32)C1 | 0.55 (≈ 1.29 µM) | – | 1.8 (≈ 4.22 µM)
38 | C[C@]12CC[C@H](O)C[C@H]1CC[C@@H]1[C@@H]2CC[C@]2(C)[C@@H](c3ccc(=O)oc3)CC[C@]12O [BUFALIN] | 0.00028 (≈ 0.000724 µM) | – | 0.00028 (≈ 0.000724 µM)
39 | C[C@]12CC[C@H]3[C@@H](CC[C@@H]4C[C@@H](O)CC[C@@]43CO)[C@]13O[C@@H]3C[C@@H]2c1ccc(=O)oc1 | 0.61 (≈ 1.52 µM) | – | 8.2 (≈ 20.5 µM)
